Laboratory results taken from ChEMBL document CHEMBL4145601, “Novel Nitric Oxide Donors of Phenylsulfonylfuroxan and 3-Benzyl Coumarin Derivatives as Potent Antitumor Agents” (ACS Med Chem Lett, 2018).
Activity calls are given as the source filed them. No cut-off for these calls is given here.

Assays:
WI-38 = assay: Cytotoxicity against human WI38 cells after 72 hrs by MTS assay; type: cell-based; conditions: WI-38, 72 h
Outline: (§1)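 Non-tumour human cells were HUVEC (umbilical vein endothelial), T29 (immortalized, nontumorigenic ovarian epithelial), WI-38 (lung fibroblasts) and MCF-10A (nontumorigenic breast epithelial). Viability was read by tetrazolium assay. IC50 is the mean of triplicate determinations.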

MCF-10A = assay: Cytotoxicity against human MCF10A cells after 72 hrs by MTS assay; type: cell-based; outline: as §1
HeLa = assay: Antiproliferative activity against human HeLa cells after 48 hrs by MTT assay; type: functional, cell-based
Outline: (§2)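 Human tumour lines were HeLa (cervical), SKOV3, OVCA429, OVCA433 and A2780 (ovarian), A549 (non-small cell lung), MDA-MB-231 and MCF-7 (breast), and KB (oral epidermoid). Antiproliferation was read by MTT assay. IC50 is the mean of triplicate determinations.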

SK-OV-3 = assay: Antiproliferative activity against human SKOV3 cells after 48 hrs by MTT assay; type: functional, cell-based; conditions: SK-OV-3, 48 h; outline: as §2
A549 = assay: Antiproliferative activity against human A549 cells after 48 hrs by MTT assay; type: functional, cell-based; conditions: A549, 48 h; outline: as §2
[1] = Antiproliferative activity against human OVCA429 cells after 48 hrs by MTT assay; type: functional, cell-based; conditions: OVCA429, 48 h; outline: as §2
[2] = Antiproliferative activity against human OVCA433 cells after 48 hrs by MTT assay; type: functional, cell-based; conditions: OVCA433, 48 h; outline: as §2
A2780 [3] = assay: Antiproliferative activity against human A2780 cells after 48 hrs by MTT assay; type: functional, cell-based; conditions: A2780, 48 h; outline: as §2
MDA-MB-231 = assay: Antiproliferative activity against human MDA-MB-231 cells after 48 hrs by MTT assay; type: functional, cell-based; conditions: MDA-MB-231, 48 h
MCF7 = assay: Antiproliferative activity against human MCF7 cells after 48 hrs by MTT assay; type: functional, cell-based; conditions: MCF7, 48 h; outline: as §2
KB = assay: Antiproliferative activity against human KB cells after 48 hrs by MTT assay; type: functional, cell-based; outline: as §2
MV4-11 = assay: Antiproliferative activity against human MV411 cells after 72 hrs by MTS assay; type: functional, cell-based; conditions: MV4-11, 72 h
Outline: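 Human myeloid leukaemia MV-4-11 cells; antiproliferation read by MTS assay. IC50 is the mean of triplicate determinations.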

MM1.S = assay: Antiproliferative activity against human MM1S cells after 72 hrs by MTS assay; type: functional, cell-based
[4] = Antiproliferative activity against human A2780/CDDP cells after 48 hrs by MTT assay; type: functional, cell-based
Outline: (§3)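 Drug-resistant human tumour lines were A2780/CDDP (cisplatin-resistant ovarian), MDA-MB-231/Gem (gemcitabine-resistant breast), MCF-7/ADR and KB-V. Antiproliferation was read by MTT assay. IC50 is the mean of triplicate determinations.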

[5] = Antiproliferative activity against human MDA-MB-231/Gem cells after 48 hrs by MTT assay; type: functional, cell-based
NCI/ADR-RES = assay: Antiproliferative activity against human MCF7/ADR cells after 48 hrs by MTT assay; type: functional, cell-based; outline: as §3
[6] = Antiproliferative activity against human KBV cells after 48 hrs by MTT assay; type: functional, cell-based; outline: as §3
[7] = Selectivity ratio of IC50 for human A2780 cells to IC50 for A2780/CDDP cells; type: functional
Outline: (§4)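 Selectivity ratio = IC50 in the drug-sensitive parent line / IC50 in its resistant subline (A2780 vs A2780/CDDP, MDA-MB-231 vs MDA-MB-231/Gem, MCF-7 vs MCF-7/ADR, KB vs KB-V). Each IC50 came from MTT assays, mean of triplicates.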

[8] = Selectivity ratio of IC50 for human MDA-MB-231 cells to IC50 for MDA-MB-231/Gem cells; type: functional; outline: as §4
[9] = Selectivity ratio of IC50 for human MCF7 cells to IC50 for MCF7/ADR cells; type: functional; outline: as §4
[10] = Selectivity ratio of IC50 for human KB cells to IC50 for KBV cells; type: functional; outline: as §4
HUVEC = assay: Cytotoxicity against HUVEC after 48 hrs by MTT assay; type: cell-based; conditions: Homo sapiens; outline: as §1
[11] = Cytotoxicity against human T29 cells after 48 hrs by MTT assay; type: cell-based; conditions: T29, 48 h; outline: as §1
[12] = Drug metabolism in human A2780 cells assessed as nitric oxide release at 100 uM after 150 mins by Griess assay; type: ADME, cell-based; conditions: a2780, 2.5 h
[13] = target: Dual specificity mitogen-activated protein kinase kinase; MEK1/2 (Homo sapiens) (UniProt P36507+Q02750); assay: Inhibition of MEK (unknown origin); type: protein assay
A2780 [14] = assay: Antiproliferative activity against human A2780 cells at 50 nM after 48 hrs in presence of scavenger c-PTIO by MTT assay; type: functional, cell-based
Outline: (§5)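 A2780 and A2780/CDDP cells were exposed to compound at 50 nM together with a series of concentrations of the NO scavenger c-PTIO. Antiproliferation was measured and reported as mean ± SEM of two independent experiments.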

Homo sapiens = organism: Homo sapiens; assay: Antiproliferative activity against human A2780/CDDP cells at 50 nM after 48 hrs in presence of scavenger c-PTIO by MTT assay; type: functional, cell-based; outline: as §5
A2780 [15] = assay: Induction of apoptosis in human A2780 cells assessed as increase in early apoptotic cells at 10 to 20 nM measured after 24 hrs by Annexin-V-FITC/propidium iodide staining based flow cytometric method; type: functional, cell-based

Chain of Dual specificity mitogen-activated protein kinase kinase; MEK1/2 (Homo sapiens) (P36507 whole entry, looked up): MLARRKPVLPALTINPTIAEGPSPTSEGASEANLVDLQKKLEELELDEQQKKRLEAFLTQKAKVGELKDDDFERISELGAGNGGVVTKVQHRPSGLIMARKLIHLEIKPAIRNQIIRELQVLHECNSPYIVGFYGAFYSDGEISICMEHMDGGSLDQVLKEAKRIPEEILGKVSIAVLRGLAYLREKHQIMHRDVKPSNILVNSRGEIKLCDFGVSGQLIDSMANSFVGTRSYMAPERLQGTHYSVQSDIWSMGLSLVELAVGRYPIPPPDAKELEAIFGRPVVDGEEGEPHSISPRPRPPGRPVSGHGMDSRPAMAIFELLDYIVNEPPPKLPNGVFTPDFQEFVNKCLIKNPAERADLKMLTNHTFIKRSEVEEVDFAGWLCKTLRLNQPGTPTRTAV
Chain of Dual specificity mitogen-activated protein kinase kinase; MEK1/2 (Homo sapiens) (Q02750 whole entry, looked up): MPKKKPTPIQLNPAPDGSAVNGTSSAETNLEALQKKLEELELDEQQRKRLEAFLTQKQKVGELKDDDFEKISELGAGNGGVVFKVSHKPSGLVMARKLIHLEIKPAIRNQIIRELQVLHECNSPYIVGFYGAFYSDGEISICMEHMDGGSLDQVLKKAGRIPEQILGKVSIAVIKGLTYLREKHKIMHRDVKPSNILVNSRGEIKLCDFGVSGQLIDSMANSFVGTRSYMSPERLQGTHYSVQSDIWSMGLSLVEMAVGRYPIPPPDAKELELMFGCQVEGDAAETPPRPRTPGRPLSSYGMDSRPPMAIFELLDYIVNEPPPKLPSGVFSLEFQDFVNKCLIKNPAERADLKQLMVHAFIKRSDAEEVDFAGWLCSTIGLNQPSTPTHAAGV

Compound	IC50 (WI-38) [nM]	IC50 (HeLa) [nM]	IC50 (SK-OV-3) [nM]	IC50 (A549) [nM]	IC50 [1] [nM]	IC50 [2] [nM]	IC50 (A2780 [3]) [nM]	IC50 (MDA-MB-231) [nM]	IC50 (MCF7) [nM]	IC50 (KB) [nM]	IC50 (MV4-11) [nM]	IC50 (MM1.S) [nM]	IC50 [4] [nM]	IC50 [5] [nM]	IC50 (NCI/ADR-RES) [nM]	IC50 [6] [nM]	Ratio IC50 [7]	Ratio IC50 [8]	Ratio IC50 [9]	Ratio IC50 [10]	also measured
Cc1c(Cc2ccccc2)c(=O)oc2cc(OCCOc3no[n+]([O-])c3S(=O)(=O)c3ccccc3)ccc12	> 20000	22.9	17.3	2	1.7	1.1	12.7	6	2350	4540	24.5	12	94	25.2	16.3	16	0.1	0.2	144.2	283.9	IC50 (MCF-10A): > 20000 nM; IC50 (HUVEC): 440 nM; IC50 [11]: > 5000 nM; Drug metabolism [12]: Metabolite_Detected; inhibition [13]: inactive
Nc1cccc2c1CN(C1CCC(=O)NC1=O)C2=O (stereo not given) [LENALIDOMIDE]	> 20000	–	–	–	–	–	–	–	–	–	> 20000	–	–	–	–	–	–	–	–	–	IC50 (MCF-10A): > 20000 nM
COc1cc(OCCOc2no[n+]([O-])c2S(=O)(=O)c2ccccc2)ccc1C(=O)/C=C/c1ccccc1	440	17.8	35.8	3.3	4.4	10.1	8.7	0.5	1860	2180	29.3	28	51.7	10.5	18	13.9	0.2	0.05	103.6	157	IC50 (HUVEC): 410 nM; IC50 [11]: 2500 nM; Drug metabolism [12]: Metabolite_Detected; inhibition [13]: inactive
COCCOc1no[n+]([O-])c1S(=O)(=O)c1ccccc1	–	8830	3910	4780	5170	4390	1640	1230	3500	3690	–	–	4820	4750	7840	1960	0.3	0.3	0.5	1.9	–
Cc1c(Cc2ccc(F)cc2)c(=O)oc2cc(OCCOc3no[n+]([O-])c3S(=O)(=O)c3ccccc3)ccc12	> 20000	2.8	8.3	3.7	3.9	3.3	6.6	0.8	2850	3230	27.2	143	22.8	6.9	5.1	11	0.3	0.1	559.4	294	IC50 (MCF-10A): > 20000 nM; IC50 (HUVEC): 270 nM; IC50 [11]: > 5000 nM; Drug metabolism [12]: Metabolite_Detected; Activity (A2780 [14]): inactive; Activity (Homo sapiens): inactive; inhibition [13]: inactive; Activity (A2780 [15]): Active
Cc1ccc(NC(=O)NCc2ccc3c(c2)CN(C2CCC(=O)NC2=O)C3=O)cc1Cl (stereo not given)	> 20000	–	–	–	–	–	–	–	–	–	0.3	–	–	–	–	–	–	–	–	–	IC50 (MCF-10A): 5 nM
CNS(=O)(=O)Nc1cccc(Cc2c(C)c3ccc(OCCOc4no[n+]([O-])c4S(=O)(=O)c4ccccc4)cc3oc2=O)c1	1360	15.4	19.2	7.9	6.1	16.3	10.2	1.1	3130	1140	66.3	24	47.2	50.4	50.1	65.4	0.2	0.02	62.5	17.5	IC50 (HUVEC): 190 nM; IC50 [11]: > 5000 nM; Drug metabolism [12]: Metabolite_Detected; inhibition [13]: inactive
COc1cccc2c1C(=O)c1c(O)c3c(c(O)c1C2=O)C[C@@](O)(C(=O)CO)C[C@@H]3O[C@H]1C[C@H](N)[C@H](O)[C@H](C)O1 [DOXORUBICIN]	–	–	–	–	–	–	–	–	–	–	–	–	–	–	> 100000	–	–	–	–	–	–
COc1cc(OCCOc2no[n+]([O-])c2S(=O)(=O)c2ccccc2)ccc1C(=O)/C=C/c1ccc(F)cc1	560	6.9	25	3.5	4	6.6	14.5	1.4	1410	1660	29.6	25	34.1	93	47.9	10.1	0.4	0.02	29.5	164.9	IC50 (HUVEC): 360 nM; IC50 [11]: 3500 nM; Drug metabolism [12]: Metabolite_Detected; inhibition [13]: inactive; Activity (A2780 [15]): Active
